The values below come from ChEMBL document CHEMBL1133728, “Synthesis, structure, and neuroprotective properties of novel imidazolyl nitrones” (J Med Chem, 2000).

Assay [1] concerns Mus musculus. Briefly: Inhibition of t-BHP (tert-butyl-hydro-peroxide) induced toxicity in mice following 150 mg/Kg i.p. It counts as functional. A digest of the protocol:
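Male NMRI mice (30–35 g) pretreated ip with 150 mg/kg in 0.2 mL saline/Tween, 30 min before icv injection of 70% t-BHP (22 mg/kg/μl). Lethality checked at 1, 2, 5, 24 h; value is percentage survival at 2 h versus t-BHP-only group; n = 10 per group.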

Assay [2] concerns Mus musculus. Briefly: In vivo induction of hypothermia in mice following 150 mg/Kg i.p. The class given is functional.

For `Cn1c(/C=[N+](\[O-])C(C)(C)C)cnc1-c1ccccc1`, the Neuroprotection with Mus musculus [1] turned out to be 0%. In the assay on Mus musculus [2], this compound came in with a Hypothermic effect of 0.69 °C.

In the assay with Mus musculus [1], `CC(C)(C)/[N+]([O-])=C/c1nc(-c2ccccc2)c[nH]1` displayed a Neuroprotection of 0%. In the assay with Mus musculus [2], this compound gave a Hypothermic effect of 1.42 degrees C.

With `CC(C)(C)/[N+]([O-])=C/c1c[nH]c(-c2ccc(Cl)cc2)n1`, the Neuroprotection in the assay with Mus musculus [1] is given as 89%. Further, the Hypothermic effect with Mus musculus [2] was determined as 1.32 °C.

Compound `CC(C)(C)/[N+]([O-])=C/c1c[nH]c(-c2ccc([N+](=O)[O-])cc2)n1` came in with a Neuroprotection with Mus musculus [1] of 93%. The compound further registered a Hypothermic effect with Mus musculus [2] of 1.89 °C.

With `CC(C)(C)/[N+]([O-])=C/c1c[nH]c(-c2ccsc2)n1`, the Neuroprotection with Mus musculus [1] is recorded as 40%. For the same compound, in the assay on Mus musculus [2], the Hypothermic effect was found to be 0.48 °C.

For the compound `CC(C)(C)/[N+]([O-])=C/c1c[nH]c(-c2ccccn2)n1`, the Neuroprotection with Mus musculus [1] is given as 0%. The Hypothermic effect in the assay on Mus musculus [2] was found to be 0.36 °C.

`Cc1ccc(-c2nc(/C=[N+](\[O-])C(C)(C)C)c[nH]2)cc1` returned a Neuroprotection with Mus musculus [1] of 66%. The Hypothermic effect in the assay on Mus musculus [2] was found to be 1.24 °C.

`CC(C)(C)/[N+]([O-])=C/c1c[nH]c(-c2ccccc2)n1` came in with a Neuroprotection with Mus musculus [1] of 78%. Also, the Hypothermic effect with Mus musculus [2] was determined as 0.33 °C.

In the assay with Mus musculus [1], `CC(C)(C)/[N+]([O-])=C/c1c[nH]c(-c2ccoc2)n1` gave a Neuroprotection of 30%. The same compound displayed a Hypothermic effect in the assay on Mus musculus [2] of 0.78 °C.

Turning to `CC(C)(C)/[N+]([O-])=C/c1c[nH]c(-c2ccc(F)cc2)n1`, in the assay on Mus musculus [1], the Neuroprotection was found to be 67%. The same compound yielded a Hypothermic effect in the assay with Mus musculus [2] of 2.01 °C.

Take `CC(C)(C)/[N+]([O-])=C/c1c[nH]c(-c2ccc3ccccc3c2)n1`: in the assay with Mus musculus [1], the Neuroprotection is on record as 94%. Also, in the assay with Mus musculus [2], the Hypothermic effect was found to be 1.62 °C.

Consider `COc1ccc(-c2nc(/C=[N+](\[O-])C(C)(C)C)c[nH]2)cc1`, for which the Neuroprotection in the assay on Mus musculus [1] was determined as 53%. For the same compound, the Hypothermic effect in the assay with Mus musculus [2] is 0.53 degrees C.

In the case of `CC(C)(C)/[N+]([O-])=C/c1ccccc1`, in the assay with Mus musculus [1], the Neuroprotection is on record as 57%. In the assay on Mus musculus [2], this compound came in with a Hypothermic effect of 0.9 °C.

For `CC(C)(C)/[N+]([O-])=C/c1c[nH]c(-c2cccnc2)n1`, in the assay on Mus musculus [1], the Neuroprotection was 0%. In the assay on Mus musculus [2], this compound displayed a Hypothermic effect of 0.75 °C.

Consider `CC(C)(C)/[N+]([O-])=C/c1c[nH]c(-c2c[nH]cn2)n1`, for which the Neuroprotection with Mus musculus [1] is listed as 0%. In the assay on Mus musculus [2], the Hypothermic effect turned out to be 0.13 °C.

For `CC(C)(C)/[N+]([O-])=C/c1c[nH]c(-c2ccncc2)n1`, in the assay with Mus musculus [1], the Neuroprotection is on record as 24%. For the same compound, in the assay on Mus musculus [2], the Hypothermic effect was 0.49 °C.

As for `Cn1cc(/C=[N+](\[O-])C(C)(C)C)nc1-c1ccccc1`, the Neuroprotection in the assay on Mus musculus [1] is given as 50%. The Hypothermic effect with Mus musculus [2] turned out to be 0.3 °C.

`CC(C)(C)/[N+]([O-])=C/c1c[nH]c(-c2ccccc2Cl)n1` came in with a Neuroprotection in the assay with Mus musculus [1] of 71%. Also, the Hypothermic effect with Mus musculus [2] is 1.91 °C.

Regarding `CC(C)(C)/[N+]([O-])=C/c1c[nH]c(-c2cccc3ccccc23)n1`, the Neuroprotection in the assay with Mus musculus [1] stood at 75%. The compound further yielded a Hypothermic effect in the assay with Mus musculus [2] of 0.52 °C.

With `CC(C)(C)/[N+]([O-])=C/c1c[nH]c(-c2ccc(C(F)(F)F)cc2)n1`, the Neuroprotection in the assay with Mus musculus [1] worked out at 80%. Further, the Hypothermic effect with Mus musculus [2] was found to be 2.16 °C.

Consider `CC(C)(C)/[N+]([O-])=C/c1c[nH]c(-c2ccco2)n1`, for which, in the assay on Mus musculus [1], the Neuroprotection turned out to be 15%. This compound also registered a Hypothermic effect with Mus musculus [2] of 0.72 °C.

In the case of `CC(C)(C)/[N+]([O-])=C/c1c[nH]c(-c2cccc(Cl)c2)n1`, in the assay on Mus musculus [1], the Neuroprotection is listed as 89%. For the same compound, in the assay with Mus musculus [2], the Hypothermic effect was found to be 1.66 °C.

`CC(C)(C)/[N+]([O-])=C/c1c[nH]c(-c2nccs2)n1`: the Neuroprotection with Mus musculus [1] was determined as 0%. The same compound gave a Hypothermic effect in the assay with Mus musculus [2] of 0.38 °C.
